Results published in ChEMBL document CHEMBL4428023, “1,4-Dihydropyridines Active on the SIRT1/AMPK Pathway Ameliorate Skin Repair and Mitochondrial Function and Exhibit Inhibition of Proliferation in Cancer Cells” (J Med Chem, 2016).
Calls of active or inactive are those of the source. No cut-off for these calls is given here.

Experiments:
[1] = tested on: C2C12; assay: Activation of AMPK/SIRT1 in mouse C2C12 cells assessed as increase in mitochondrial density at 30 uM after 16 hrs by Mitotracker Green staining-based confocal microscopy; assay type: cell-based
Procedure, shortened: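 Murine C2C12 myoblasts plated on coverslips and grown overnight at 37 °C, 5% CO2. Then switched to serum-free HBSS, pH 7.4, and treated 16 h at 30 µM, alone or with 5 µM compound C or EX-527. Mitotracker Green (200 nM final) added for the last 30 min. Cells fixed in 4% paraformaldehyde, permeabilized and imaged by confocal microscopy, with settings fixed on untreated cells. Plate fluorescence also quantified.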

[2] = molecular target: T1, NAD-dependent protein deacetylase sirtuin-1 (Homo sapiens) (UniProt Q96EB6); assay: Activation of full-length GST-tagged recombinant human SIRT1 assessed as enzyme activity obtained with subtraction of intrinsic fluorescence using p53-based untagged peptide as substrate at 50 uM after 30 mins by SIRTainty assay
T1 sequence (whole entry): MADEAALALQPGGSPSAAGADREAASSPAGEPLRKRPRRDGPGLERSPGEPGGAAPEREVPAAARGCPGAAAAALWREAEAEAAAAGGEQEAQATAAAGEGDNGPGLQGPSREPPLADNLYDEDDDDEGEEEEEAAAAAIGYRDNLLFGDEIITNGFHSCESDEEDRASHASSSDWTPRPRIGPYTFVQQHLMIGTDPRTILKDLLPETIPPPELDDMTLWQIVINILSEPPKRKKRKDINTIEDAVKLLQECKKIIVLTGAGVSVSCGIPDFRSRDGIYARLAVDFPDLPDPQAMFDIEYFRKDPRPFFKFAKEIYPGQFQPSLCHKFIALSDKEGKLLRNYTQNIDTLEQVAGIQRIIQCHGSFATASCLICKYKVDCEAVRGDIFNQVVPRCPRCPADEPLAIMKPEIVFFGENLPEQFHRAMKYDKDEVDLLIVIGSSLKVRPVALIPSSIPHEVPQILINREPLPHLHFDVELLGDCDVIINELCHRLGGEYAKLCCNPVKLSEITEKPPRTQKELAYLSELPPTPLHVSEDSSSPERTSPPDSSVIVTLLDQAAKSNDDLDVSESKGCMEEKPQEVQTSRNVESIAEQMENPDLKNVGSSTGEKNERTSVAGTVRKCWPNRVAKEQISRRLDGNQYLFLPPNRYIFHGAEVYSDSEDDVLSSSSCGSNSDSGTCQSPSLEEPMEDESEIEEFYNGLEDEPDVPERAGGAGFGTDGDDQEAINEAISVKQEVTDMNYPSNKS

[3] = molecular target: T1, NAD-dependent protein deacetylase sirtuin-1 (Homo sapiens); assay: Activation of full-length GST-tagged recombinant human SIRT1 assessed as enzyme activity obtained without subtraction of intrinsic fluorescence using p53-based untagged peptide as substrate at 50 uM after 30 mins by SIRTainty assay
[4] = molecular target: T1, NAD-dependent protein deacetylase sirtuin-1 (Homo sapiens); settings: HaCaT, 1 uM
[5] = molecular target: 3',5'-cyclic-AMP phosphodiesterase 4D (Homo sapiens) (UniProt Q08499); assay: Inhibition of recombinant human PDE4D assessed as phosphate release using cAMP as substrate at 50 uM after 60 mins by malachite green assay
Procedure, shortened: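 Recombinant human PDE4D (20 mU) in 10 mM Tris-HCl pH 7.4 with cAMP substrate. Compounds at 50 µM in DMSO; rolipram 10 µM as positive control. Incubated 60 min at 37 °C, then phosphate release measured by malachite green absorbance at 620 nm. Mean of three determinations.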

[6] = tested on: HaCaT; assay: Activation of AMPK/SIRT1 in human HaCaT cells assessed as nitric oxide production at 1 uM incubated for 1 hr by DAF-2D staining-based fluorescence assay; assay type: cell-based
Procedure, shortened: (§1)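 HaCaT keratinocytes grown in DMEM with 10% FBS and antibiotics. Cells treated 1 h (single-point 1 µM; dose-response at 5, 25, 50 µM). 5 µM DAF-2D added to complete medium. Cells then washed in PBS, trypsinized and analysed by flow cytometry for DAF fluorescence (ex 485/em 538 nm). Read-out is % DAF-positive cells relative to DMSO control.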

[7] = tested on: HaCaT; assay: Activation of AMPK/SIRT1 in human HaCaT cells assessed as nitric oxide production incubated for 1 hr by DAF-2D staining-based fluorescence assay; assay type: cell-based; procedure, shortened: as §1
[8] = tested on: HaCaT; assay: Activation of AMPK/SIRT1 in human HaCaT cells assessed as nitric oxide production at 10 uM incubated for 1 hr in presence of compound C by DAF-2D staining-based fluorescence assay; assay type: cell-based
Procedure, shortened: (§2)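 HaCaT cells in DMEM with 10% FBS. DHP (10 µM) given for 1 h alone or together with 10 µM AMPK inhibitor compound C or 10 µM SIRT1 inhibitor EX-527. Intracellular NO read by flow cytometry after loading with 5 µM DAF-2D in medium (ex 485/em 538 nm). Expressed as % DAF-positive cells versus DMSO.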

[9] = tested on: HaCaT; assay: Activation of AMPK/SIRT1 in human HaCaT cells assessed as nitric oxide production at 10 uM incubated for 1 hr in presence of EX-527 by DAF-2D staining-based fluorescence assay; assay type: cell-based; procedure, shortened: as §2
[10] = molecular target: T1, NAD-dependent protein deacetylase sirtuin-1 (Homo sapiens); assay: Activation of SIRT1 in […] at 1 uM by fluorimetric assay; assay type: cell-free; settings: HaCaT, TDE = time-dependent effect
[11] = molecular target: T1, NAD-dependent protein deacetylase sirtuin-1 (Homo sapiens); assay: Activation of SIRT1 in human HaCaT cells assessed as H4K16 deacetylation at 1 uM after 1 hr by Western blotting method; assay type: cell-based
Procedure, shortened: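 HaCaT cells treated 1 h at 1 µM, DMSO as solvent control. Cells lysed in Laemmli buffer and immunoblotted for acetyl-H4K16 (1:1000), with total histone H4 as loading control. Bands quantified by densitometry. At least three independent experiments.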

[12] = tested on: Mus musculus; assay: Wound healing activity in CD1 mouse assessed as decrease in epithelial gap at 1 uM administered topically on wound everyday for 14 days by biopsy punch assay; assay type: functional, organism-based
Procedure, shortened: (§3)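 Male CD1 mice, 8 weeks old, anaesthetized i.p. with medetomidine 1 mg/kg plus ketamine 75 mg/kg, then biopsy-punch wounded. Compound (1 µM) in 20 µL saline applied directly to the wound daily for 14 days; solvent-treated group as control. Epithelial gap and % wound closure followed over time.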

[13] = tested on: Mus musculus; assay: Wound healing activity in CD1 mouse assessed as increased wound closure at 1 uM administered topically on wound everyday for 14 days by biopsy punch assay; assay type: functional, organism-based; procedure, shortened: as §3
[14] = tested on: C2C12; assay: Activation of AMPK/SIRT1 in mouse C2C12 cells assessed as increase in mitochondrial density at 30 uM after 16 hrs by Mitotracker Green staining-based confocal microscopy in presence of compound C; assay type: cell-based
Procedure, shortened: (§4)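 C2C12 myoblasts plated overnight, then in serum-free HBSS pH 7.4 and treated 16 h at 30 µM, alone or with 5 µM inhibitor (EX-527 or compound C). Mitotracker Green at 200 nM final was added for the last 30 min. Cells were fixed in 4% paraformaldehyde, permeabilized with Triton X-100 and imaged by confocal microscopy with fixed settings. Alternatively, mitochondrial fluorescence was quantified in plates.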

[15] = tested on: C2C12; assay: Activation of AMPK/SIRT1 in mouse C2C12 cells assessed as increase in mitochondrial density at 30 uM after 16 hrs by Mitotracker Green staining-based confocal microscopy in presence of EX-527; assay type: cell-based; procedure, shortened: as §4
[16] = species: Cavia porcellus; assay: Antagonist activity at calcium channel in guinea pig smooth muscle assessed as inhibition of calcium-induced contraction in K+-depolarized aortic strips at 50 uM
Procedure, shortened: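 Guinea-pig isolated aortic strips depolarized with 80 mM K+; read-out is percent inhibition of calcium-induced contraction.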

[17] = species: Cavia porcellus; assay: Potency index, ratio of potency for test compound to potency for nifedipine for inhibition of calcium channel in guinea pig ileum longitudinal smooth muscle assessed as inhibition of calcium-induced contraction; assay type: tissue-based
[18] = tested on: M14; assay: Antiproliferative activity against human M14 cells assessed as cell viability after 72 hrs by MTT assay; assay type: functional, cell-based; settings: M14, 72 h
Procedure, shortened: (§5)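 Cells grown in RPMI with 10% fetal calf serum and penicillin, seeded in sextuplicate at 3 × 10^3 cells/well. After 24 h, cells were exposed 72 h to 5–200 µM. Viability was measured by MTT and expressed as treated/untreated × 100. IC50 was calculated from three independent experiments, reported as mean ± SD.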

[19] = Antiproliferative activity against human SAN cells assessed as cell viability after 72 hrs by MTT assay; assay type: functional, cell-based; procedure, shortened: as §5
[20] = tested on: A549; assay: Antiproliferative activity against human A549 cells assessed as cell viability after 72 hrs by MTT assay; assay type: functional, cell-based; settings: A549, 72 h; procedure, shortened: as §5
[21] = tested on: NCI-H1299; assay: Antiproliferative activity against human NCI-H1299 cells assessed as cell viability after 72 hrs by MTT assay; assay type: functional, cell-based; settings: NCI-H1299, 72 h; procedure, shortened: as §5
[22] = tested on: HT-29; assay: Antiproliferative activity against human HT-29 cells assessed as cell viability after 72 hrs by MTT assay; assay type: functional, cell-based; settings: HT-29, 72 h; procedure, shortened: as §5
[23] = tested on: LoVo; assay: Antiproliferative activity against human LoVo cells assessed as cell viability after 72 hrs by MTT assay; assay type: functional, cell-based; procedure, shortened: as §5
[24] = tested on: Caov-3 cell line; assay: Antiproliferative activity against human Caov3 cells assessed as cell viability after 72 hrs by MTT assay; assay type: functional, cell-based; settings: Caov-3, 72 h; procedure, shortened: as §5
[25] = tested on: HEY; assay: Antiproliferative activity against human HEY cells assessed as cell viability after 72 hrs by MTT assay; assay type: functional, cell-based; procedure, shortened: as §5
[26] = tested on: SK-OV-3; assay: Antiproliferative activity against human SKOV3 cells assessed as cell viability after 72 hrs by MTT assay; assay type: functional, cell-based; settings: SK-OV-3, 72 h; procedure, shortened: as §5
[27] = tested on: A2780; assay: Antiproliferative activity against human A2780 cells assessed as cell viability after 72 hrs by MTT assay; assay type: functional, cell-based; settings: A2780, 72 h; procedure, shortened: as §5
[28] = molecular target: T1, NAD-dependent protein deacetylase sirtuin-1 (Homo sapiens); assay: Activation of SIRT1 in human M14 cells assessed as deacetylation of acetyl-H4K16 after 48 hrs by Western blotting method; assay type: cell-based
Procedure, shortened: (§6)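 M14 melanoma and H1299 lung cancer cells treated 48 h at 5, 10 and 20 µM. Total protein extracts immunoblotted for acetyl-H4K16, with β-actin as loading control. Detection by HRP secondary antibodies and enhanced chemiluminescence. Bands quantified by densitometry.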

[29] = molecular target: T1, NAD-dependent protein deacetylase sirtuin-1 (Homo sapiens); assay: Activation of SIRT1 in human NCI-H1299 cells assessed as deacetylation of acetyl-H4K16 after 48 hrs by Western blotting method; assay type: cell-based; procedure, shortened: as §6
[30] = Antagonist activity at calcium channel in guinea pig smooth muscle assessed as inhibition of calcium-induced contraction in K+-depolarized aortic strips; settings: Cavia porcellus
[31] = tested on: HaCaT; assay: Activation of AMPK/SIRT1 in human HaCaT cells assessed as nitric oxide production up to 50 uM incubated for 1 hr by DAF-2D staining-based fluorescence assay; assay type: cell-based
Procedure, shortened: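 HaCaT keratinocytes in DMEM with 10% FBS; treated 1 h (dose-response at 5, 25, 50 µM; screen at 1 µM), DMSO solvent control. 5 µM DAF-2D added to the medium; cells washed, trypsinized and analysed by flow cytometry. Read-out is % DAF-positive cells relative to DMSO.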

3',5'-cyclic-AMP phosphodiesterase 4D (Homo sapiens), sequence (Q08499 whole entry): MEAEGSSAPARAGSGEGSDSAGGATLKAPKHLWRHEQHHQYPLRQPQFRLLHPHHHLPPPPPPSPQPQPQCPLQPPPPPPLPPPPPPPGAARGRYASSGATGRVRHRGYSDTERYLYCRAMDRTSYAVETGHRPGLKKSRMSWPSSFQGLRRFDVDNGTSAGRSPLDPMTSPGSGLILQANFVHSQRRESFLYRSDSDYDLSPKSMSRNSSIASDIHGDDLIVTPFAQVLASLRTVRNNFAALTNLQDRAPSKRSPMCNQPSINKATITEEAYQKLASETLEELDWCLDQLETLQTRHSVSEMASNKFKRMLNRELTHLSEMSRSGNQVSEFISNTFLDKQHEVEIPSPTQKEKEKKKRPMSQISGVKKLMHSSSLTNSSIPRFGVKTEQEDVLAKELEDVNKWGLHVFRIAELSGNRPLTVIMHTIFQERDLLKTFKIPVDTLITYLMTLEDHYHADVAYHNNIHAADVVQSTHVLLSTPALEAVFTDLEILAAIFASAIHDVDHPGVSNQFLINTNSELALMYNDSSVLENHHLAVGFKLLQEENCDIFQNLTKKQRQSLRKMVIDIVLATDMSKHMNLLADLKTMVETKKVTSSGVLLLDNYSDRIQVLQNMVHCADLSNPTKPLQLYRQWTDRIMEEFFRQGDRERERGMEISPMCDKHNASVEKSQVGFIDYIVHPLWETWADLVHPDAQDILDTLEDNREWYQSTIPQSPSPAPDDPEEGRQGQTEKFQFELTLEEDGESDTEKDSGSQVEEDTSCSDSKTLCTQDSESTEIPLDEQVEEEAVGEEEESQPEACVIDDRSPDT

## O=C(O)C1=CN(Cc2ccccc2)C=C(C(=O)O)C1c1ccco1
[1]
  Activity: inactive
[2]
  Activity: 41%
[3]
  Activity: 41%

## CC(NC(=O)c1ccccc1/N=C/c1c(O)ccc2ccccc12)c1ccccc1 (centres undefined)
[4]
  inhibition: Active

## CCOC(=O)C1=CN(Cc2ccccc2)C=C(C(=O)OCC)C1c1ccsc1
[5]
  inhibition: inactive
[6]
  Activity: Active
[7]
  Activity: Dose-dependent effect
[8]
  Activity: inactive
[9]
  Activity: inactive
[10]
  Activity: Tde
[11]
  Activity: Active
[12]
  Activity: Active
[13]
  Activity: Active
[1]
  Activity: Active
[14]
  Activity: inactive
[15]
  Activity: inactive
[16]
  inhibition: 13%
[17]
  Ratio: 266
[2]
  Activity: 126%
[3]
  Activity: 404%

## CCOC(=O)C1=CN(Cc2ccccc2)C=C(C(=O)OCC)C1c1ccc(CN2CCN(C)CC2)cc1
[6]
  Activity: Active
[8]
  Activity: inactive
[9]
  Activity: inactive
[18]
  IC50: 8 µM
[19]
  IC50: 16 µM
[20]
  IC50: 20 µM
[21]
  IC50: 24 µM
[22]
  IC50: 11 µM
[23]
  IC50: 15 µM
[24]
  IC50: 24 µM
[25]
  IC50: 15 µM
[26]
  IC50: 35 µM
[27]
  IC50: 10 µM
[28]
  Activity: Dose-dependent effect
[29]
  Activity: Dose-dependent effect
[2]
  Activity: 68%
[3]
  Activity: 152%

## COC(=O)C1=C(C)NC(C)=C(C(=O)OC)C1c1ccccc1[N+](=O)[O-] [NIFEDIPINE]
[30]
  IC50: 0.009 µM
[31]
  Activity: inactive
